Measured values from ChEMBL document CHEMBL1140756, “Synthesis and antiviral activity of new dimeric inhibitors against HIV-1” (Bioorg Med Chem, 2008).

Experiments:
MT4 (Homo sapiens) = experiment: Cytotoxicity against mock-infected human MT4 cells by MTT assay
[1] = test system: Human immunodeficiency virus 1; experiment: Antiviral activity against HIV1 Y181C mutant; format: functional, organism-based
How it was run: (§1)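 Acute infection of MT-4 cells (1×10^4 per well) with NNRTI-resistant HIV-1 stocks (K103N+Y181C A17, Y181C N119, efavirenz-selected K103R+V179D+P225H) titrated in C8166 cells by syncytia scoring. Compounds were serially diluted from 100 mM DMSO stocks. Virus input gave full cytopathogenicity at day 4, 37 °C. Read-out was protection of viability by MTT, or p24 immunoassay.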

[2] = Selectivity index, ratio of CC50 for human MT4 cells to EC50 for wild type HIV1; format: functional
How it was run: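 CC50 from mock-infected MT-4 cells, read by MTT in parallel with the antiviral test, divided by EC50 for 50% protection from HIV-1 IIIB cytopathogenicity (MTT, day 4 input, 37 °C). Both values are means of at least two separate experiments.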

[3] = test system: Human immunodeficiency virus 1; experiment: Antiviral activity against efavirenz-resistant HIV1; format: functional, organism-based
How it was run: as §1

[4] = test system: Human immunodeficiency virus 1; experiment: Antiviral activity against HIV1 HTLV-3B; format: functional, organism-based; conditions: Human immunodeficiency virus 1, HTLV-3B
How it was run: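 MT-4 cells (1×10^4 per well) in RPMI 1640 with 10% FCS, exposed to serial compound dilutions (DMSO stocks at 100 mM diluted in medium), then infected with HIV-1 IIIB at an input giving complete cytopathogenicity by day 4. Incubated at 37 °C; viability read by MTT. EC50 = dose giving 50% protection; mean of at least two experiments.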

[5] = test system: Human immunodeficiency virus 1; experiment: Antiviral activity against HIV1 K103N/Y181C mutant; format: functional, organism-based
How it was run: as §1

| Structure (SMILES) | CC50 (MT4 (Homo sapiens)) | EC50 [1] | Ratio CC50/EC50 [2] | EC50 [3] | EC50 [4] | EC50 [5] |
| --- | --- | --- | --- | --- | --- | --- |
| CCc1c(Cc2cc(C)cc(C)c2)n(COCC#Cc2ccc(I)cc2)c(=O)[nH]c1=O | 44 µM | 10 µM | 220 | > 44 µM | 0.2 µM | > 44 µM |
| CCc1c(Cc2cc(C)cc(C)c2)n(COCc2ccc(I)cc2)c(=O)[nH]c1=O | 19 µM | 0.1 µM | 2714 | 0.8 µM | 0.007 µM | 0.9 µM |
| CCOCn1c(Cc2ccccc2)c(C(C)C)c(=O)[nH]c1=O [EMIVIRINE] | > 100 µM | 20 µM | >3333 | 100 µM | 0.03 µM | > 100 µM |
| C#CCOCn1c(Cc2ccccc2C)c(CC)c(=O)[nH]c1=O | 33 µM | > 33 µM | 82 | > 33 µM | 0.4 µM | > 33 µM |
| CCc1c(Cc2ccccc2C)n(COCC#CC#CCOCn2c(Cc3ccccc3C)c(CC)c(=O)[nH]c2=O)c(=O)[nH]c1=O | 8 µM | > 8 µM | 1 | > 8 µM | > 8 µM | > 8 µM |
| CCc1c(Cc2cc(C)cc(C)c2)n(COCc2ccc(C#C[C@@]3(O)CC[C@@H]4[C@H]5CCC6=CC(=O)CC[C@H]6[C@@H]5CC[C@]43CC)cc2)c(=O)[nH]c1=O | > 100 µM | 2.8 µM | >250 | > 100 µM | 0.4 µM | > 100 µM |
| CCc1c(Cc2cc(C)cc(C)c2)n(COCC#Cc2ccc(COCn3c(Cc4cc(C)cc(C)c4)c(CC)c(=O)[nH]c3=O)cc2)c(=O)[nH]c1=O | 16 µM | 4 µM | 53 | > 16 µM | 0.3 µM | > 16 µM |
| CC[C@@]12CC[C@H]3C4CCC(=O)C=C4CC[C@@H]3[C@H]1CC[C@]2(O)C#CC#C[C@@]1(O)CC[C@@H]2[C@H]3CCC4=CC(=O)CCC4[C@@H]3CC[C@]21CC (some centres undefined) | 28 µM | > 28 µM | 1 | > 28 µM | > 28 µM | > 28 µM |
| CCc1c(Cc2cc(C)cc(C)c2)n(COCC#Cc2ccc(C#CCOCn3c(Cc4cc(C)cc(C)c4)c(CC)c(=O)[nH]c3=O)cc2)c(=O)[nH]c1=O | 85 µM | > 85 µM | 30 | > 85 µM | 2.8 µM | > 85 µM |
| CCc1c(Cc2cc(C)cc(C)c2)n(COCc2cn([C@H]3C[C@H](n4cc(C)c(=O)[nH]c4=O)O[C@@H]3CO)nn2)c(=O)[nH]c1=O | > 100 µM | 8 µM | >1250 | 26 µM | – | 27 µM |
| CCc1c(Cc2cc(C)cc(C)c2)n(COCC#CC#CCOCn2c(Cc3cc(C)cc(C)c3)c(CC)c(=O)[nH]c2=O)c(=O)[nH]c1=O | 9 µM | > 9 µM | 18 | > 9 µM | 0.5 µM | > 9 µM |
| C#CCOCn1c(Cc2cc(C)cc(C)c2)c(CC)c(=O)[nH]c1=O | > 100 µM | 0.2 µM | > 33300 | 16 µM | 0.003 µM | 1.2 µM |
| O=C1Nc2ccc(Cl)cc2[C@@](C#CC2CC2)(C(F)(F)F)O1 [EFAVIRENZ] | 30 µM | 0.008 µM | – | – | – | 0.3 µM |
